Data from article PMC5647227 (ACS chemical neuroscience, 2017).
pIC50, pKi: −log10 of the molar value. “Also recorded” adds a separate entry of the source.

Assays:
DOP receptor [1] = biological target: DOP receptor (Rattus norvegicus, UniProt P33533); experiment: Opioid receptor binding, [3H]DSLET displacement from rat brain membranes
DOP receptor [2] = biological target: DOP receptor (Mus musculus, UniProt P32300); experiment: Mouse vas deferens; type: biochemical
hNK1 receptors [3] = biological target: T1, hNK1 receptors (Homo sapiens, UniProt P25103); experiment: [3H]Substance-P competition binding assay, hNK1-CHO membranes
hNK1 receptors [4] = biological target: T1, hNK1 receptors; experiment: Functional NK1 receptor assay; type: cell-based
MOP receptor [5] = biological target: MOP receptor (Cavia porcellus, UniProt A0ACM8Q262); experiment: Guinea pig ileum; type: biochemical; conditions: read-out: GPI IC50; representative of MOP receptor activation
MOP receptor [6] = biological target: MOP receptor (Rattus norvegicus, UniProt P33535); experiment: Opioid receptor binding, [3H]DAMGO displacement from rat brain membranes
CCI-exposed mice [7] = experiment: Neuropathic pain model, von Frey and cold plate tests taken together; type: in vivo, mouse; conditions: i.t.; for relative analgesic efficacy among hybrids in neuropathic pain model: von Frey and cold plate tests
Procedure, shortened: (§1)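 CCI mice, unanesthetized, received test compound in water for injections intrathecally by lumbar puncture between L5 and L6, in a 5 μL volume. Doses ranged from about 0.1 to 10 nmol/animal. The cold plate was held at 2 °C and latency to hind-paw lift was timed, with a 30 s cutoff. Testing was done at 30, 90 and 180 min after dosing. Effect was expressed as % MPE.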

naive mice = experiment: Tail-flick test, acute pain after i.t. administration; type: in vivo, mouse; conditions: for duration of analgesic effect, tail-flick: 0.1 nmol; for analgesic effect in acute pain model: dose of 1 μg
CCI-exposed mice [8] = experiment: Von Frey test, tactile hypersensitivity in neuropathic pain model; type: in vivo, mouse; conditions: i.t.; for duration of effect, von Frey test: moderate dose ca. 1 nmol (1 μg)
Procedure, shortened: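 CCI mice, unanesthetized, received test compound in water for injections intrathecally by lumbar puncture between L5 and L6, in a 5 μL volume. Doses ranged from about 0.1 to 10 nmol/animal. Calibrated nylon monofilaments (0.6–6 g, 6 g cutoff) were applied in serial increments to the hind-paw plantar surface until paw withdrawal, shaking or licking. Testing was done at 30, 90 and 180 min after dosing. Effect was expressed as % MPE.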

CCI-exposed mice [9] = experiment: Cold plate test, thermal hypersensitivity in neuropathic pain model; type: in vivo, mouse; conditions: i.t.
Procedure, shortened: as §1

T1 sequence (P25103 whole entry): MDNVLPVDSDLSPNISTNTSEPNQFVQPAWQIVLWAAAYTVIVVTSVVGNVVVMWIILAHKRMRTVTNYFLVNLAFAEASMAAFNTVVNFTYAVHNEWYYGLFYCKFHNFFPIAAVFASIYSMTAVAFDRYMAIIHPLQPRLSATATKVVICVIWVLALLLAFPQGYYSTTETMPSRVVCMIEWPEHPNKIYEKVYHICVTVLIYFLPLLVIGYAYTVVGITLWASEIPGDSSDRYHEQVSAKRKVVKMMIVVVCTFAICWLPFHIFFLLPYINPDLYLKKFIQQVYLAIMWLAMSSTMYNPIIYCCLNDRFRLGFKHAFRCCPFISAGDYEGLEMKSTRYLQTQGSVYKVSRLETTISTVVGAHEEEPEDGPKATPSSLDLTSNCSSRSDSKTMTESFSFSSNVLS
Sequence of MOP receptor (Rattus norvegicus, UniProt P33535) (P33535 whole entry): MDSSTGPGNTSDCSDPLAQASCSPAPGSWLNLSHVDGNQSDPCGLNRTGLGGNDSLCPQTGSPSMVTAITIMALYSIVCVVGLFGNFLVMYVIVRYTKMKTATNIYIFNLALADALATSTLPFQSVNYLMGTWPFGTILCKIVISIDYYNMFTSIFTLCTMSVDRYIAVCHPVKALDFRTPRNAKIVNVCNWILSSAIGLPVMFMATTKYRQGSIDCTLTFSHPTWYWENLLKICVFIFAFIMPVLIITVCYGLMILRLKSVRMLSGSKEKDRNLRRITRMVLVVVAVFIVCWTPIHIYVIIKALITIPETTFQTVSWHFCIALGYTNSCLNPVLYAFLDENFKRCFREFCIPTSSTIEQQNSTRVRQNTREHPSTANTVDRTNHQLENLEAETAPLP
Sequence of MOP receptor (Cavia porcellus, UniProt A0ACM8Q262) (A0ACM8Q262 1-400): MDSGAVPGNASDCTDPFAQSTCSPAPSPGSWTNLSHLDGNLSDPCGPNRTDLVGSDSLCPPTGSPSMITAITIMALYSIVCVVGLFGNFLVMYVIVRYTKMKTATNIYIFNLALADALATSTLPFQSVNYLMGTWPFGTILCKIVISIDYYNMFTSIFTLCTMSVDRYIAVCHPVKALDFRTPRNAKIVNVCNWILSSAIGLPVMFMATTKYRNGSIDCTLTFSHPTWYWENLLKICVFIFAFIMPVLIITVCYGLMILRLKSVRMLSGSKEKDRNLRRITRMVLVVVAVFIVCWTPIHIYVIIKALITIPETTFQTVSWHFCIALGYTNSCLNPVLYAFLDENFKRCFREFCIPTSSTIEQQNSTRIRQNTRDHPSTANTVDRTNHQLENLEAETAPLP
Sequence of DOP receptor (Rattus norvegicus, UniProt P33533) (P33533 whole entry): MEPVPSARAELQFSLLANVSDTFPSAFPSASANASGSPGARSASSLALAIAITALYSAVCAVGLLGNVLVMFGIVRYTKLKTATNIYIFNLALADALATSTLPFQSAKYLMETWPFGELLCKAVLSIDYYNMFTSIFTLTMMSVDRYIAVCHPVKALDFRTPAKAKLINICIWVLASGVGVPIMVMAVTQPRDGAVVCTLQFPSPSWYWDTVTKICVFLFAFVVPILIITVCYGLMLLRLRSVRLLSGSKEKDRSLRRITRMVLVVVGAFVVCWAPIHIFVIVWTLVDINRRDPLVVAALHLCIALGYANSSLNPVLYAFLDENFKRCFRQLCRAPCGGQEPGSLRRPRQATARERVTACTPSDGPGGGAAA
Sequence of DOP receptor (Mus musculus, UniProt P32300) (P32300 whole entry): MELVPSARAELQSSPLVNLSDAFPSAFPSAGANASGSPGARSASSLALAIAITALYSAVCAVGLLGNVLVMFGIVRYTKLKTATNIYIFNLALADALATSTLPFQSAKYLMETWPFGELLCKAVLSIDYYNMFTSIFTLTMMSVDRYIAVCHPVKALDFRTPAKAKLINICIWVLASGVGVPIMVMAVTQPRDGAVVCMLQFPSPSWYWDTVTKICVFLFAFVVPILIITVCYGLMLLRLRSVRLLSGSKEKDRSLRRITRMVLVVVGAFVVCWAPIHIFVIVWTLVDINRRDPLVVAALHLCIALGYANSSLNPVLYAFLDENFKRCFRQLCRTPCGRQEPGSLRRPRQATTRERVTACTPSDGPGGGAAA

| Compound | pKi (DOP receptor [1]) | pIC50 (DOP receptor [2]) | pKi (hNK1 receptors [3]) | Kb (hNK1 receptors [4]) | pIC50 (MOP receptor [5]) | pKi (MOP receptor [6]) | further results |
| --- | --- | --- | --- | --- | --- | --- | --- |
| Cc1cc(O)cc(C)c1C[C@H](N)C(=O)N[C@H](CCCNC(=N)N)C(=O)N[C@H]1Cc2ccccc2CN(CCC(=O)N(Cc2ccccc2)C2CC2)C1=O [Compound 7, H-Dmt-D-Arg-Aba-β-Ala-NcPr-Bn] | 7.18 | 8.18 | 6.28 | 6310 nM | 7.72 | 8.57 | – |
| H-Dmt-D-Arg-Aba-Gly-NMe-3′,5′-(CF3)2-Bn [Compound 3, reference compound] | – | – | – | – | – | – | response latency / alleviation of hypersensitivity in neuropathic pain model (CCI-exposed mice [7]; test not specified or both tests): ca. 60 % MPE; tail-flick effect compared with parent compound (naive mice): weaker than its parent compound |
| Cc1cc(O)cc(C)c1C[C@H](N)C(=O)N[C@H](CCCNC(=N)N)C(=O)N[C@H]1Cc2ccccc2CN(CC(=O)N2Cc3ccccc3C2)C1=O [Compound 10, H-Dmt-D-Arg-Aba-Gly-isoindoline] | 7.09 | 8.10 | 5.46 | 692000 nM | 8.14 | 10.22 | – |
| COc1ccccc1CN(C)C(=O)CN1Cc2ccccc2C[C@H](NC(=O)[C@@H](CCCNC(=N)N)NC(=O)[C@@H](N)Cc2c(C)cc(O)cc2C)C1=O [Compound 11, H-Dmt-D-Arg-Aba-Gly-NMe-2′-OMe-Bn] | 7.59 | 8.62 | 6.30 | 14500 nM | 8.30 | 9.05 | – |
| Cc1cc(O)cc(C)c1C[C@H](N)C(=O)N[C@H](CCCNC(=N)N)C(=O)N[C@H]1Cc2ccccc2CN(CCC(=O)N(C)Cc2ccc3ccccc3c2)C1=O [Compound 12, H-Dmt-D-Arg-Aba-β-Ala-NMe-2′-methylenenaphthyl] | 7.36 | 8.40 | 6.21 | 97.7 nM | 8.05 | 9.40 | relative analgesic efficacy among hybrids in neuropathic pain model (CCI-exposed mice [7]): weaker in both tests; duration of analgesic effect, tail-flick (naive mice): up to 180 min after administration; analgesic effect, tail-flick (naive mice; doses raised up to ca. 10 nmol): 60–70 % MPE; duration of effect, von Frey test (CCI-exposed mice [8]): not observable 180 min after administration |
| H-Dmt-D-Arg-Aba-β-Ala-NH2 [Compound 2] | – | – | – | – | – | – | analgesic effect, tail-flick (naive mice; highest dose tested 1 nmol): ≤ 80 % MPE; analgesic effect, cold plate test (CCI-exposed mice [9]; maximum over doses): no more than 20 % MPE; influence on response threshold, von Frey test (CCI-exposed mice [8]): no influence on the response threshold; also recorded: not efficacious at all |
| H-Dmt-D-Arg-Aba-Gly-NH2 [Compound 1] | – | – | – | – | – | – | lowest dose raising latency of response to thermal stimuli, tail-flick (naive mice): 0.0013 nmol; analgesic effect in acute pain model (naive mice): ~100 % MPE; analgesic effect in acute pain model (naive mice; at 180 min after administration): > 80 % MPE; analgesic effect, tail-flick (naive mice; highest dose tested 1.3 nmol, lasting up to 180 min): ~100 % MPE; lowest efficacious dose in acute pain model (naive mice; p < 0.05 vs vehicle): 0.001 nmol/5 μL/animal; analgesic effect, von Frey test (CCI-exposed mice [8]; at 30 min): ca. 40 % MPE; analgesic effect, von Frey test (CCI-exposed mice [8]; maximum over doses): ≤ 40 % MPE |
| Cc1cc(O)cc(C)c1C[C@H](N)C(=O)N[C@H](CCCNC(=N)N)C(=O)N[C@H]1Cc2ccccc2CN(CCC(=O)N2Cc3ccccc3C2)C1=O [Compound 9, H-Dmt-D-Arg-Aba-β-Ala-isoindoline] | 7.80 | 8.68 | < 5.00 | – | 8.30 | 9.70 | – |
| Cc1cc(O)cc(C)c1C[C@H](N)C(=O)N[C@H](CCCNC(=N)N)C(=O)N[C@H]1Cc2ccccc2CN(CCC(=O)N(Cc2cc(C(F)(F)F)cc(C(F)(F)F)c2)C2CC2)C1=O [Compound 6, H-Dmt-D-Arg-Aba-β-Ala-NcPr-3′,5′-(CF3)2-Bn] | 6.72 | 7.80 | 6.13 | 4370 nM | 7.74 | 7.33 | – |
| Cc1cc(O)cc(C)c1C[C@H](N)C(=O)N[C@H](CCCNC(=N)N)C(=O)N[C@H]1Cc2ccccc2CN(CC(=O)N(Cc2ccccc2)C2CC2)C1=O [Compound 8, H-Dmt-D-Arg-Aba-Gly-NcPr-Bn] | 7.17 | 7.95 | 7.02 | 3160 nM | 8.00 | 9.52 | – |
| Cc1cc(O)cc(C)c1C[C@H](N)C(=O)N[C@H](CCCNC(=N)N)C(=O)N[C@H]1Cc2ccccc2CN(CC(=O)N(C)Cc2ccc3ccccc3c2)C1=O [Compound 13, H-Dmt-D-Arg-Aba-Gly-NMe-2′-methylenenaphthyl] | 6.64 | 8.00 | 6.15 | 3630 nM | 8.52 | 8.55 | relative analgesic efficacy among hybrids in neuropathic pain model (CCI-exposed mice [7]): most efficient analgesic in both tests; duration of analgesic effect, tail-flick (naive mice): up to 180 min after administration; analgesic effect, tail-flick (naive mice; doses raised up to ca. 10 nmol): 60–70 % MPE; effect in attenuating acute pain (naive mice; measured at three time points after administration): ~ 60 % MPE; influence on response, cold plate test (CCI-exposed mice [9]; 0.1 nmol): did not significantly influence the response; effect at 180 min, cold plate test (CCI-exposed mice [9]; highest dose 10 nmol): provided an effect at 180 min after administration; response threshold, von Frey test (CCI-exposed mice [8]; lowest tested dose 0.1 nmol): ca. 70 % MPE; duration of effect, von Frey test (CCI-exposed mice [8]): not observable 180 min after administration |
